Laboratory results as given in ChEMBL document CHEMBL1155262, “A new class of anticonvulsants possessing 6 Hz activity: 3,4-dialkyloxy thiophene bishydrazones” (Eur J Med Chem, 2009).
Active and inactive are the calls of the source. The calls are words filed in the database; no cut-off is given here.

How the values were obtained:
Mus musculus [1] = assay: Anticonvulsant activity in mouse CF1 albino assessed as inhibition of subcutaneous metrazole-induced seizure at 300 mg/kg, ip after 0.5 hrs; format: functional, organism-based; design: dose 300 mg/kg
Mus musculus [2] = assay: Anticonvulsant activity in mouse CF1 albino assessed as inhibition of maximal electric shock-induced seizure at 300 mg/kg, ip after 4 hrs; format: functional, organism-based; design: dose 300 mg/kg
Procedure, shortened: (§1)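 Male CF-1 albino mice (18–25 g); compound suspended in 0.5% methyl cellulose/water or PEG 200, given i.p. at 30, 100 and 300 mg/kg (0.01 mL/g). Tested 0.5 or 4 h after dosing. Protection = abolition of hind limb tonic extensor component of MES seizure.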

Mus musculus [3] = assay: Anticonvulsant activity in mouse CF1 albino assessed as inhibition of maximal electric shock-induced seizure at 300 mg/kg, ip after 0.5 hrs; format: functional, organism-based; design: dose 300 mg/kg; procedure, shortened: as §1
Mus musculus [4] = assay: Neurotoxicity against ip dosed mouse CF1 albino assessed as minimal motor impairment after 4 hrs by rotord test; format: toxicity, organism-based; conditions: in vivo
Procedure, shortened: (§2)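 Rotorod minimal motor impairment in male CF-1 albino mice (18–25 g) after i.p. dosing at 30, 100 or 300 mg/kg in 0.5% methyl cellulose/water or PEG 200. Mice placed on a rod rotating at 6 rpm at 0.5 or 4 h. Value is minimum dose causing impairment in at least one mouse.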

Mus musculus [5] = assay: Anticonvulsant activity in mouse CF1 albino assessed as inhibition of subcutaneous metrazole-induced seizure at 300 mg/kg, ip after 4 hrs; format: functional, organism-based; design: dose 300 mg/kg
Mus musculus [6] = assay: Neurotoxicity against ip dosed mouse CF1 albino assessed as minimal motor impairment after 0.5 hrs by rotord test; format: toxicity, organism-based; conditions: in vivo; procedure, shortened: as §2
Mus musculus [7] = assay: Neurotoxicity against mouse CF1 albino assessed as minimal motor impairment at 300 mg/kg, ip after 4 hrs by rotord test; format: toxicity, organism-based; design: dose 300 mg/kg, route intraperitoneal; conditions: in vivo; procedure, shortened: as §2
Mus musculus [8] = assay: Anticonvulsant activity in ip dosed mouse CF1 albino assessed as inhibition of subcutaneous metrazole-induced seizure after 4 hrs; format: functional
Mus musculus [9] = assay: Neurotoxicity against mouse CF1 albino assessed as minimal motor impairment at 300 mg/kg, ip after 0.5 hrs by rotord test; format: toxicity, organism-based; design: dose 300 mg/kg, route intraperitoneal; conditions: in vivo; procedure, shortened: as §2
Mus musculus [10] = assay: Anticonvulsant activity in mouse CF1 albino assessed as inhibition of minimal electric shock-induced seizure at 100 mg/kg, ip after 0.25 hrs; format: functional, organism-based; design: dose 100 mg/kg
Procedure, shortened: (§3)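 6 Hz psychomotor seizure model in male CF-1 albino mice dosed i.p. Four mice per time point (0.25, 0.5, 1, 2, 4 h) received corneal-electrode current of 32 mA for 3 s. Untreated mice show a minimal clonic phase followed by stereotyped automatistic behaviour. Results given as number protected out of 4.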

Mus musculus [11] = assay: Anticonvulsant activity in mouse CF1 albino assessed as inhibition of minimal electric shock-induced seizure at 100 mg/kg, ip after 2 hrs; format: functional, organism-based; design: dose 100 mg/kg; procedure, shortened: as §3
Mus musculus [12] = assay: Anticonvulsant activity in mouse CF1 albino assessed as inhibition of minimal electric shock-induced seizure at 100 mg/kg, ip after 4 hrs; format: functional, organism-based; design: dose 100 mg/kg; procedure, shortened: as §3
Mus musculus [13] = assay: Anticonvulsant activity in mouse CF1 albino assessed as inhibition of minimal electric shock-induced seizure at 100 mg/kg, ip after 1 hr; format: functional, organism-based; design: dose 100 mg/kg; procedure, shortened: as §3
Mus musculus [14] = assay: Anticonvulsant activity in mouse CF1 albino assessed as inhibition of minimal electric shock-induced seizure at 30 mg/kg, ip after 0.25 hrs; format: functional, organism-based; design: dose 30 mg/kg; procedure, shortened: as §3
Mus musculus [15] = assay: Anticonvulsant activity in mouse CF1 albino assessed as inhibition of minimal electric shock-induced seizure at 30 mg/kg, ip after 0.5 hrs; format: functional, organism-based; design: dose 30 mg/kg; procedure, shortened: as §3
Mus musculus [16] = assay: Anticonvulsant activity in mouse CF1 albino assessed as inhibition of minimal electric shock-induced seizure at 30 mg/kg, ip after 1 hr; format: functional, organism-based; design: dose 30 mg/kg; procedure, shortened: as §3
Mus musculus [17] = assay: Anticonvulsant activity in mouse CF1 albino assessed as inhibition of minimal electric shock-induced seizure at 30 mg/kg, ip after 2 hrs; format: functional, organism-based; design: dose 30 mg/kg; procedure, shortened: as §3
Mus musculus [18] = assay: Anticonvulsant activity in mouse CF1 albino assessed as inhibition of minimal electric shock-induced seizure at 30 mg/kg, ip after 4 hrs; format: functional, organism-based; design: dose 30 mg/kg; procedure, shortened: as §3
Mus musculus [19] = assay: Anticonvulsant activity in mouse CF1 albino assessed as inhibition of minimal electric shock-induced seizure at 100 mg/kg, ip after 0.5 hrs; format: functional, organism-based; design: dose 100 mg/kg; procedure, shortened: as §3
Mus musculus [20] = assay: Anticonvulsant activity in ip dosed mouse CF1 albino assessed as inhibition of maximal electric shock-induced seizure after 4 hrs; format: functional; procedure, shortened: as §1
Mus musculus [21] = assay: Anticonvulsant activity in mouse CF1 albino assessed as inhibition of minimal electric shock-induced seizure at 50 mg/kg, ip after 0.5 hrs; format: functional, organism-based; design: dose 50 mg/kg; procedure, shortened: as §3
Mus musculus [22] = assay: Anticonvulsant activity in mouse CF1 albino assessed as inhibition of minimal electric shock-induced seizure at 50 mg/kg, ip after 1 hr; format: functional, organism-based; design: dose 50 mg/kg; procedure, shortened: as §3
Mus musculus [23] = assay: Anticonvulsant activity in mouse CF1 albino assessed as inhibition of minimal electric shock-induced seizure at 50 mg/kg, ip after 2 hrs; format: functional, organism-based; design: dose 50 mg/kg; procedure, shortened: as §3
Mus musculus [24] = assay: Anticonvulsant activity in mouse CF1 albino assessed as inhibition of minimal electric shock-induced seizure at 50 mg/kg, ip after 4 hrs; format: functional, organism-based; design: dose 50 mg/kg; procedure, shortened: as §3
Mus musculus [25] = assay: Anticonvulsant activity in mouse CF1 albino assessed as inhibition of minimal electric shock-induced seizure at 50 mg/kg, ip after 0.25 hrs; format: functional, organism-based; design: dose 50 mg/kg; procedure, shortened: as §3

Row | SMILES | Activity (Mus musculus [1]) | Activity (Mus musculus [2]) | Activity (Mus musculus [3]) | Activity (Mus musculus [5]) | Activity (Mus musculus [6]) | Activity (Mus musculus [7]) | other results
1 | CCCOc1c(C(=O)N/N=C/c2ccc(N(C)C)cc2)sc(C(=O)N/N=C/c2ccc(N(C)C)cc2)c1OCCC | inactive | inactive | inactive | inactive | 100 mg/kg |  | Activity (Mus musculus [4]): 300 mg/kg
2 | CCCOc1c(C(=O)N/N=C/c2ccc([N+](=O)[O-])cc2)sc(C(=O)N/N=C/c2ccc([N+](=O)[O-])cc2)c1OCCC | inactive | inactive | inactive | inactive | 100 mg/kg | Not Active | 
3 | CCCOc1c(C(=O)N/N=C/c2ccccc2O)sc(C(=O)N/N=C/c2ccccc2O)c1OCCC | inactive | inactive | inactive |  |  | Not Active | Activity (Mus musculus [8]): 300 mg/kg; Activity (Mus musculus [9]): Not Active; Activity (Mus musculus [10]): inactive; Activity (Mus musculus [11]): inactive; Activity (Mus musculus [12]): inactive
4 | CCCCCCCOc1c(C(=O)N/N=C/c2cc(OC)c(OC)c(OC)c2)sc(C(=O)N/N=C/c2cc(OC)c(OC)c(OC)c2)c1OCCCCCCC |  |  |  |  |  |  | Activity (Mus musculus [10]): inactive
5 | O=C(N/N=C/c1ccc([N+](=O)[O-])cc1)c1sc(C(=O)N/N=C/c2ccc([N+](=O)[O-])cc2)c(OCc2ccccc2)c1OCc1ccccc1 | inactive | inactive | inactive | inactive | 100 mg/kg | Not Active | 
6 | CCCCCCCOc1c(C(=O)N/N=C2/C(=O)Nc3ccccc32)sc(C(=O)N/N=C2/C(=O)Nc3ccccc32)c1OCCCCCCC |  |  |  |  |  |  | Activity (Mus musculus [10]): inactive; Activity (Mus musculus [13]): inactive
7 | CCCCCCCOc1c(C(=O)N/N=C(\C)c2cccs2)sc(C(=O)N/N=C(\C)c2cccs2)c1OCCCCCCC |  |  |  |  |  |  | Activity (Mus musculus [14]): inactive; Activity (Mus musculus [15]): inactive; Activity (Mus musculus [16]): inactive; Activity (Mus musculus [17]): inactive; Activity (Mus musculus [18]): inactive; Activity (Mus musculus [13]): inactive
8 | CCCOc1c(C(=O)N/N=C/c2ccccc2OC)sc(C(=O)N/N=C/c2ccccc2OC)c1OCCC | inactive | inactive | inactive | inactive | 100 mg/kg | Not Active | 
9 | CCCOc1c(C(=O)N/N=C(/C)c2ccc(Br)s2)sc(C(=O)N/N=C(/C)c2ccc(Br)s2)c1OCCC |  |  |  |  |  |  | Activity (Mus musculus [19]): inactive
10 | CCCOc1c(C(=O)NN)sc(C(=O)NN)c1OCCC | inactive | inactive | inactive | inactive | 100 mg/kg | Not Active | 
11 | CCCOc1c(C(=O)N/N=C(/C)c2cc(Cl)sc2Cl)sc(C(=O)N/N=C(/C)c2cc(Cl)sc2Cl)c1OCCC | inactive | inactive | inactive |  | 300 mg/kg | Not Active | Activity (Mus musculus [8]): 300 mg/kg
12 | CCCOc1c(C(=O)N/N=C(/C)c2ccsc2Br)sc(C(=O)N/N=C(/C)c2ccsc2Br)c1OCCC |  |  |  |  |  |  | Activity (Mus musculus [10]): inactive; Activity (Mus musculus [11]): inactive; Activity (Mus musculus [12]): inactive
13 | CCCOc1c(C(=O)N/N=C/c2ccc(C(=O)O)cc2)sc(C(=O)N/N=C/c2ccc(C(=O)O)cc2)c1OCCC | inactive | inactive | inactive | inactive | 100 mg/kg | Not Active | 
14 | C/C(=N\NC(=O)c1sc(C(=O)N/N=C(\C)c2cccs2)c(OCc2ccccc2)c1OCc1ccccc1)c1cccs1 | inactive |  | inactive | inactive |  | Not Active | Activity (Mus musculus [20]): 300 mg/kg; Activity (Mus musculus [9]): Not Active
15 | CCCOc1c(C(=O)N/N=C/c2cccnc2N)sc(C(=O)N/N=C/c2cccnc2N)c1OCCC |  |  |  |  |  |  | Activity (Mus musculus [19]): inactive; Activity (Mus musculus [13]): inactive; Activity (Mus musculus [11]): inactive; Activity (Mus musculus [12]): inactive
16 | COc1cc(/C=N/NC(=O)c2sc(C(=O)N/N=C/c3cc(OC)c(OC)c(OC)c3)c3c2OCCO3)cc(OC)c1OC | inactive | inactive | inactive | inactive | 300 mg/kg | Not Active | 
17 | CCCOc1c(C(=O)N/N=C2/C(=O)Nc3ccccc32)sc(C(=O)N/N=C2/C(=O)Nc3ccccc32)c1OCCC | inactive |  | inactive | inactive | 100 mg/kg |  | Activity (Mus musculus [20]): 300 mg/kg; Activity (Mus musculus [4]): 300 mg/kg; Activity (Mus musculus [13]): inactive; Activity (Mus musculus [11]): inactive; Activity (Mus musculus [12]): inactive
18 | CCCOc1c(C(=O)N/N=C/c2cc([N+](=O)[O-])ccc2Br)sc(C(=O)N/N=C/c2cc([N+](=O)[O-])ccc2Br)c1OCCC | inactive | inactive | inactive | inactive | 300 mg/kg | Not Active | 
19 | CCCCCCCOc1c(C(=O)NN)sc(C(=O)NN)c1OCCCCCCC | inactive |  | inactive | inactive |  | Not Active | Activity (Mus musculus [20]): 100 mg/kg; Activity (Mus musculus [9]): Not Active
20 | CCCOc1c(C(=O)N/N=C(/C)c2ccsc2)sc(C(=O)N/N=C(/C)c2ccsc2)c1OCCC |  |  |  |  |  |  | Activity (Mus musculus [10]): inactive; Activity (Mus musculus [12]): inactive
21 | CCCCCCCOc1c(C(=O)N/N=C/c2ccc3c(c2)c2ccccc2n3CC)sc(C(=O)N/N=C/c2ccc3c(c2)c2ccccc2n3CC)c1OCCCCCCC |  |  |  |  |  |  | Activity (Mus musculus [21]): inactive; Activity (Mus musculus [22]): inactive; Activity (Mus musculus [23]): inactive; Activity (Mus musculus [24]): inactive; Activity (Mus musculus [25]): inactive
